Assay results from different studies.
Organism: Staphylococcus aureus
Observed: microbial growth

Compound | assay | test system | setting | MIC
CC1=NN(CNc2ccc(Cl)cc2)C(=O)C1=NNn1c(-c2ccccc2)nc2ccccc2c1=O | broth dilution | – | 24 h | 51.5 µM
O=C1NC(=S)S/C1=C\c1c2ccccc2c(-c2ccc(N(c3ccccc3)c3ccccc3)cc2)c2ccccc12 | broth dilution | ATCC6538 | – | > 1000 µg/mL
COc1cccc2cc(-c3nc([C@H]4CC[C@H](C(=O)O)CC4)n4ncnc(N)c34)[nH]c12 | – | NCTC8325 | – | > 30 µM
Cc1cc(C(=O)Nc2ccc(C(=O)N[C@@H](CC(N)=O)C(=O)Nc3ccc(C(=O)Nc4ccc(C(=O)Nc5ccc(C(=O)O)cc5)c(O)c4OC(C)C)cc3)cc2)ccc1C#N | – | ATCC29213 | – | 2 µg/mL
C#CCCCCC(=O)Nc1ccccc1 | – | NCTC8325 | – | > 100 µM
Cc1ccc(C)n1-c1ccc(-c2nnc(-c3c(Cl)cccc3Cl)[nH]2)cc1 | broth dilution | ATCC11632 | 18 h | 1 µg/mL
c1ccc2[nH]c(-c3ccc4c(c3)OCO4)nc2c1 | broth dilution | ATCC29213 MSSA | – | 128 µg/mL
O=C(Nc1ccc2c(c1)OC(F)(F)O2)Nc1ccc(Cl)c(C(F)(F)F)c1 | – | NCTC8325 | – | 0.3 µM
CC(C)Oc1c(NC(=O)c2ccc(NC(=O)[C@H](CC(N)=O)NC(=O)c3ccc(NC(=O)c4ccc(NC(=O)c5ccc([N+](=O)[O-])cc5)cc4)cc3)cc2)ccc(C(=O)Nc2ccc(C(=O)O)cc2)c1O | – | ATCC29213 | – | > 64 µg/mL
CNc1cccc2cc(C(=O)NCc3ccc(C(=O)O)cc3)c(=O)[nH]c12 | – | ATCC29213 | – | > 64 µg/mL
Brc1cccc(NCc2ccc(Oc3ccccn3)cc2)c1 | – | – | – | > 3.1 µg/mL
C/C=C(\C)c1cc(O)c(C)c(OC(=O)c2c(C)c(Cl)c(O)c(Cl)c2O)c1 | broth dilution | 16162 | – | 2 µg/mL
Cc1cc(C)cc(NC(=O)Nc2ccc(N3CCCCC3)cc2)c1 | – | – | – | > 128 µg/mL
CN[C@H](CC(C)C)C(=O)N[C@H]1C(=O)N[C@@H](CC(N)=O)C(=O)N[C@H]2C(=O)N[C@H]3C(=O)N[C@H](C(=O)N[C@H](C(=O)O)c4cc(O)cc(O)c4-c4cc3ccc4O)[C@H](O)c3ccc(c(Cl)c3)Oc3cc2cc(c3O[C@@H]2O[C@H](CO)[C@@H](O)[C@H](O)[C@H]2O[C@H]2C[C@](C)(N)[C@H](O)[C@H](C)O2)Oc2ccc(cc2Cl)[C@H]1O | – | ATCC25923 | – | 0.39 µg/mL
Cn1c(=O)c(F)c(Nc2ccc(I)cc2F)c2c(=O)n(C[C@@H](O)CO)cnc21 | – | NCTC8325 | – | > 30 µM
O=[N+]([O-])c1ccc(O)c2ncccc12 | broth dilution | ATCC29213 | – | 2 µg/mL
Nc1nccc(Oc2ccc(NC(=O)c3c[nH]cc(-c4ccc(F)cc4)c3=O)cc2F)c1Cl | – | NCTC8325 | – | > 30 µM
C/C=C(\C)c1cc(OC(=O)c2c(O)c(C)c(O)c(Cl)c2/C(C)=C/C)c(C)c(O)c1C(=O)O | broth dilution | 16339 | – | 64 µg/mL
COC(=O)c1ccc2c(C(=Nc3ccc(N(C)C(=O)CN4CCN(C)CC4)cc3)c3ccccc3)c(O)[nH]c2c1 | – | NCTC8325 | – | > 30 µM
COc1cc(OC)c2cc(C(=O)NCc3ccc(Br)cc3)cc(O)c2c1 | broth dilution | ATCC29213 MSSA | – | 32 µg/mL
Cc1cc2c(F)c(Oc3ncnn4cc(OC[C@@H](C)O)c(C)c34)ccc2[nH]1 | – | NCTC8325 | – | > 30 µM
COc1cccc(-c2nc3ccccc3n2Cc2ccccc2)c1 | broth dilution | ATCC29213 MSSA | – | 256 µg/mL
